Assay results as given in ChEMBL document CHEMBL1138617, “Synthesis of potent antitumor and antiviral benzofuran derivatives” (Bioorg Med Chem Lett, 2009).
Counter-ions that a name gives are not always drawn.

Tests used:
K562 = assay: Cytotoxicity against human K562 cells by MTT assay; format: functional, cell-based
In short: (§1)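 Growth inhibition by MTT assay (Mosmann method) on human cancer cell lines and on normal human fetal lung fibroblast WI 38 cells.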

G-361 = assay: Cytotoxicity against human G361 cells by MTT assay; format: functional, cell-based; in short: as §1
[1] = Cytotoxicity against human RKOp27 cells by MTT assay; format: functional, cell-based
U-937 = assay: Cytotoxicity against human U937 cells by MTT assay; format: functional, cell-based; in short: as §1
HL-60 = assay: Cytotoxicity against human HL60 cells by MTT assay; format: functional, cell-based; in short: as §1
NCI-H460 = assay: Cytotoxicity against human NCI-H460 cells by MTT assay; format: functional, cell-based
[2] = biological target: Human immunodeficiency virus type 1 reverse transcriptase (Human immunodeficiency virus 1, UniProt Q72547); assay: Inhibition of recombinant HIV1 reverse transcriptase in cell free Quan-T-RT by scintillation proximity assay
[3] = test system: Human immunodeficiency virus; assay: Antiviral activity against HIV infected in human CEM-SS cells assessed as inhibition of virus induced cell killing by XTT assay; format: functional, organism-based; conditions: Human immunodeficiency virus 1, CEM-SS
In short: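 Microtiter anti-HIV assay in CEM-SS cells or fresh human PBMCs, measuring inhibition of HIV-induced cell killing or HIV replication. Read-out is XTT tetrazolium reduction to formazan by viable cells.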

[4] = Therapeutic index, ratio of toxic dose of drug for 50% of the population TD50 to minimum effective dose ED50 of the population; conditions: read-out: Ratio TD50/ED50
GOTO = assay: Cytotoxicity against human GOTO cells by MTT assay; format: functional, cell-based; in short: as §1
SK-MEL-28 = assay: Cytotoxicity against human SK-MEL-28 cells by MTT assay; format: functional, cell-based; in short: as §1
[5] = (§2) Inhibition of HCV NS3/4A protease activity after 48 hrs by RT-PCR; design: species or system Hepacivirus hominis
[6] = Cytotoxicity against human WI38 cells by MTT assay; format: cell-based; conditions: WI-38; in short: as §1
HCV NS3-4A protease = assay: Therapeutic index, ratio of CC50 for human hepatocytes to IC50 for HCV NS3-4A protease; format: cell-based, Hepatocyte; conditions: read-out: Ratio CC50/IC50
[7] = Cytotoxicity against human hepatocytes by MTT assay; format: cell-based, Hepatocyte
Hepacivirus hominis = assay: as §2
SF-268 = assay: Cytotoxicity against human SF268 cells by MTT assay; format: functional, cell-based
SK-OV-3 = assay: Cytotoxicity against human SKOV3 cells by MTT assay; format: functional, cell-based
NB1 = assay: Cytotoxicity against human NB-1 cells by MTT assay; format: functional, cell-based; in short: as §1

| Structure (SMILES) | IC50 (K562) | IC50 (G-361) | IC50 [1] | IC50 (U-937) | IC50 (HL-60) | IC50 (NCI-H460) | IC50 [2] | EC50 [3] | selectivity ratio [4] | IC50 (GOTO) | IC50 (SK-MEL-28) | IC50 [5] | IC50 [6] | selectivity ratio (HCV NS3-4A protease) | CC50 [7] | IC90 (Hepacivirus hominis) | IC50 (SF-268) | IC50 (SK-OV-3) | IC50 (NB1) |
| --- | --- | --- | --- | --- | --- | --- | --- | --- | --- | --- | --- | --- | --- | --- | --- | --- | --- | --- | --- |
| COc1c(C(=O)C2=CN3C(=CN=C2)Nc2ccccc23)c(O)cc2occc12 | 0.0298 nM | 0.0313 nM | 0.0255 nM | 0.0301 nM | 0.0305 nM | 0.0255 nM | 47.5 µM | 0.06 nM | 23500 | 0.0291 nM | 0.0305 nM | > 100000 nM | 0.0284 nM | – | – | – | – | – | – |
| COc1c(C(=O)C2=CN3C(=CN=C2)Nc2ccccc23)c(O)c(OC)c2occc12 | 0.0338 nM | 0.0316 nM | 0.0277 nM | 0.0333 nM | 0.0325 nM | 0.0255 nM | 9.44 µM | 0.35 nM | 21700 | 0.0329 nM | 0.0321 nM | 444 nM | 0.0333 nM | 577 | 256 µM | 955 nM | – | – | – |
| COc1c(C(=O)/C=C/Nc2ccncc2)c(O)c(OC)c2occc12 | 0.0263 nM | 0.0263 nM | 0.0255 nM | 0.0263 nM | 0.0263 nM | 0.0284 nM | 4.8 µM | 0.01 nM | 1260 | 0.0253 nM | 0.0281 nM | 986 nM | 0.0253 nM | 441 | 435 µM | 2310 nM | – | – | – |
| COc1c(C(=O)C2=CN3C=CNC=C3N=C2)c(O)c(OC)c2occc12 | 0.0321 nM | 0.0298 nM | 0.0284 nM | 0.0284 nM | 0.0266 nM | 0.0255 nM | 14.6 µM | 0.09 nM | 20000 | 0.0258 nM | 0.026 nM | > 100000 nM | 0.0373 nM | – | – | – | – | – | – |
| Nc1ccn([C@@H]2O[C@H](CO)[C@@H](O)[C@@H]2O)c(=O)n1 [CYTARABINE] | – | – | – | – | – | – | – | – | – | – | – | – | – | – | – | – | 7.68 nM | – | – |
| NCc1nc2ccccc2[nH]1 | 0.0313 nM | 0.0305 nM | 0.0255 nM | 0.0298 nM | 0.0291 nM | 0.032 nM | 5.1 µM | 0.01 nM | 1760 | 0.0263 nM | 0.0301 nM | 876 nM | 0.0269 nM | 515 | 451 µM | 2120 nM | – | – | – |
| CCNc1cccnc1N1CCN(C(=O)c2cc3cc(OC)ccc3[nH]2)CC1 [ATEVIRDINE MESYLATE] | – | – | – | – | – | – | – | 1 nM | – | – | – | – | – | – | – | – | – | – | – |
| COc1c2occc2c(OC)c2c(=O)c(C=O)coc12 | 0.0258 nM | 0.0263 nM | 0.0255 nM | 0.0291 nM | 0.0313 nM | 0.0284 nM | 17.5 µM | 0.02 nM | 32600 | 0.0278 nM | 0.0266 nM | 421 nM | 0.0321 nM | 556 | 234 µM | 796 nM | – | – | – |
| COc1cccc2c1C(=O)c1c(O)c3c(c(O)c1C2=O)C[C@@](O)(C(=O)CO)C[C@@H]3O[C@H]1C[C@H](N)[C@H](O)[C@H](C)O1 [DOXORUBICIN] | 6.66 nM | – | – | 4.45 nM | – | – | – | – | – | 4.73 nM | – | – | – | – | – | – | – | 4.16 nM | 5.15 nM |
| Nc1ccn([C@@H]2O[C@H](CO)[C@@H](O)C2(F)F)c(=O)n1 [GEMCITABINE HYDROCHLORIDE] | – | – | – | – | – | 2.13 nM | – | – | – | – | – | – | – | – | – | – | – | – | – |
| COc1c(C(=O)c2cnc3nc4ccccc4n3c2)c(O)c(OC)c2occc12 | 0.0269 nM | 0.0263 nM | 0.0277 nM | 0.0272 nM | 0.026 nM | 0.0277 nM | 25.7 µM | 0.02 nM | 1.14e+06 | 0.0278 nM | 0.0253 nM | 564 nM | 0.0472 nM | 415 | 234 µM | 1320 nM | – | – | – |
| CCCCCOC(=O)Nc1nc(=O)n([C@@H]2O[C@H](C)[C@@H](O)[C@H]2O)cc1F [CAPECITABINE] | – | – | 4.33 nM | – | – | – | – | – | – | – | – | – | – | – | – | – | – | – | – |
| CCC[C@H](NC(=O)[C@@H]1[C@H]2CCC[C@H]2CN1C(=O)[C@@H](NC(=O)[C@@H](NC(=O)c1cnccn1)C1CCCCC1)C(C)(C)C)C(=O)C(=O)NC1CC1 | – | – | – | – | – | – | – | – | – | – | – | 200 nM | – | 1200 | 90 µM | 450 nM | – | – | – |
| COc1c(C(=O)C2=CN3C=CC=CC3N=C2)c(O)c(OC)c2occc12 (configuration not stated) | 0.0446 nM | 0.0481 nM | 0.0277 nM | 0.0298 nM | 0.0275 nM | 0.0277 nM | 16.3 µM | 0.03 nM | 23500 | 0.0329 nM | 0.0305 nM | > 100000 nM | 0.0255 nM | – | – | – | – | – | – |
| COc1c(C(=O)C2=CN3C=CSC3N=C2)c(O)c(OC)c2occc12 (configuration not stated) | 0.0446 nM | 0.0384 nM | 0.028 nM | 0.0284 nM | 0.0255 nM | 0.0255 nM | 15.3 µM | 0.04 nM | 22600 | 0.0281 nM | 0.0284 nM | 342 nM | 0.0284 nM | 371 | 127 µM | 1120 nM | – | 3.28 nM | – |
| COc1c(C(=O)C2=CN3OC(C)=NC3N=C2)c(O)c(OC)c2occc12 (configuration not stated) | 0.0284 nM | 0.0287 nM | 0.026 nM | 0.0329 nM | 0.0281 nM | 0.0255 nM | 0.0003 µM | 0.04 nM | 7690 | 0.0284 nM | 0.0338 nM | > 100000 nM | 0.0281 nM | – | – | – | – | – | – |
